What was measured:
[1] = species on record: Cavia porcellus; test: Percentage relaxation of guinea pig tracheal preparation relative to papaverine at 70 uM; type: functional, Trachea
Summary of the method: (§1)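 Spiral trachea strips from female Hartley guinea pigs (300-500 g) were held in Krebs-Henseleit at 37 °C under 95% O2/5% CO2. Cumulative doses of the hydrochloride salt were given, then papaverine 10 μg/mL as the supramaximal reference. Relaxation at the stated concentration is given as % of papaverine maximum, with vehicle-corrected controls.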

[2] = target: cAMP phosphodiesterase (Bos taurus); test: Inhibition of bovine heart cAMP-phosphodiesterase
[3] = tested on: cAMP phosphodiesterase (Bos taurus); test: Ratio of Ki/Km for inhibition of bovine heart cAMP-phosphodiesterase
[4] = species on record: Cavia porcellus; test: Percentage relaxation of guinea pig tracheal preparation relative to papaverine at 20 uM; type: functional, Trachea; summary of the method: as §1
[5] = target: cAMP phosphodiesterase (Bos taurus); test: Inhibition of bovine heart cAMP-phosphodiesterase; remark: listed apart in the source
[6] = species on record: Cavia porcellus; test: Relaxation in guinea pig tracheal preparation relative to papaverine; type: functional; conditions: Trachea, read-out: ED50 (the source's name)
[7] = species on record: Cavia porcellus; test: Relaxation in guinea pig tracheal preparation relative to papaverine, range 52.5-75.9; type: functional; conditions: Trachea, read-out: ED50 (the source's name)
[8] = species on record: Cavia porcellus; test: Relaxation in guinea pig tracheal preparation relative to papaverine, range 162-589; type: functional; conditions: Trachea, read-out: ED50 (the source's name)
[9] = species on record: Cavia porcellus; test: Relaxation in guinea pig tracheal preparation relative to papaverine, range 63.1-79.4; type: functional; conditions: Trachea, read-out: ED50 (the source's name)
[10] = species on record: Cavia porcellus; test: Percentage relaxation of guinea pig tracheal preparation relative to papaverine at 84 uM; type: functional, Trachea; summary of the method: as §1
[11] = species on record: Cavia porcellus; test: Relaxation in guinea pig tracheal preparation relative to papaverine, range 33.1-91.2; type: functional; conditions: Trachea, read-out: ED50 (the source's name)
[12] = species on record: Cavia porcellus; test: Percentage relaxation of guinea pig tracheal preparation relative to papaverine at 98 uM; type: functional, Trachea; summary of the method: as §1
[13] = species on record: Cavia porcellus; test: Percentage relaxation of guinea pig tracheal preparation relative to papaverine at 42 uM; type: functional, Trachea; summary of the method: as §1

Row | IC50 [2] [µM] | Ratio [3] | IC50 [5] [µM] | SMILES | also measured
1 | 16 | 0.107 |  | CCN(CC)c1nc(NCCc2ccccc2)c2cc(OC)c(OC)cc2n1 | Max relaxation [1]: 29%
2 |  | 0.054 | 87 | CCN(CC)c1nc(NCCc2ccccc2)nc2cc(OC)c(OC)cc12 | EC50 [8]: 234 µM
3 | 295 | 1.15 |  | CCN(CC)c1nc(NCC(O)c2cccc(O)c2)nc2cc(OC)c(OC)cc12 (stereo not drawn) | Max relaxation [10]: 11.5%
4 | 328 | 1.88 |  | CCN(CC)c1nc(NCC(O)c2ccccc2)nc2cc(OC)c(OC)cc12 (stereo not drawn) | EC50 [11]: 49 µM
5 |  | 0.64 | 350 | CCN(CC)c1nc(NCC(O)c2ccccc2)c2cc(OC)c(OC)cc2n1 (stereo not drawn) | Max relaxation [12]: 46%

More lines, now with the values behind:

Row | SMILES | IC50 [2] [µM] | Ratio [3] | IC50 [5] [µM] | also measured
6 | CCN(CC)c1nc(NCC(O)c2cccc(O)c2)c2cc(OC)c(OC)cc2n1.Cl (stereo not drawn) |  | 0.73 | 610 | Max relaxation [4]: 28%
7 | CCN(CC)c1nc(NCC(O)c2cc(O)cc(O)c2)nc2cc(OC)c(OC)cc12.Cl (stereo not drawn) | 432 | 0.43 |  | EC50 [6]: 26.9 µM
8 | CCN(CC)c1nc(NCC(O)c2ccc(O)c(CO)c2)c2cc(OC)c(OC)cc2n1.Cl (stereo not drawn) |  | 0.81 | 428 | EC50 [7]: 63.1 µM
9 | Cn1c(=O)c2nc[nH]c2n(C)c1=O [THEOPHYLLINE] |  |  |  | EC50 [9]: 70.8 µM
10 | CCN(CC)c1nc(NCC(O)c2ccc(O)c(CO)c2)nc2cc(OC)c(OC)cc12.Cl (stereo not drawn) | 339 | 0.69 |  | Max relaxation [13]: 36%
